Assay results from the EternaBench riboswitch data.

System: MS2 coat protein
Assay: apparent Kd, MS2 coat protein; higher = weaker binding; RNA-MaP array; FMN 200 µM where present
Procedure, shortened: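 Designs were transcribed by stalled E. coli RNA polymerase on Illumina sequencing-chip clusters. They were titrated with SNAP-549-labelled MS2 coat protein from 0.7 or 1.5 nM, doubling to 3 µM, in 100 mM Tris-HCl pH 7.5, 80 mM KCl, 4 mM MgCl2, BSA, DTT, yeast tRNA and Tween-20, without and then with constant ligand. The apparent Kd is the median of filtered per-cluster fits after normalisation of green signal to red-channel RNA signal and control-cluster median Fmax.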

[1] = designed as: ON switch for flavin mononucleotide, no ligand
[2] = ligand present: flavin mononucleotide, designed as: ON switch for flavin mononucleotide
[3] = designed as: OFF switch for flavin mononucleotide, no ligand
[4] = ligand present: flavin mononucleotide, designed as: OFF switch for flavin mononucleotide

| Sequence | apparent Kd [1] | apparent Kd [2] | apparent Kd [3] | apparent Kd [4] |
| --- | --- | --- | --- | --- |
| UGCUUCGUGUAAGGAUAUGCAGCCGUUUCGGCUGCAGAAGGUACUAUAAUACAUGAGGAUCACCCAUGUCUCUCGCUUUGCGGG | 63.6 nM | 29.4 nM | – | – |
| UUAAAUCAUGUAGGAUAUGCAUGGCGAAGCUACGCAGAAGGACAUGAGGAUCACCCAUGUGCUAGCGUCUGGAUACAGAUGCAA | – | – | 48.5 nM | 258 nM |
| UGGUACUAGGGAGGAUAUGGGAAGAUACAUGAGGAUCACCCAUGUUUAAGAAUGCCGAGAGGCAGCUAGAAGGCCCUAGUACCU | 675 nM | 24.7 nM | – | – |
| CAAUUGGCACAGAAGGGUGACAUGAGGAUCACCCAUGUAGCGUGGCACUCAGGAGAAGCCACGCCACAGGAUAUGUGCCGGCAC | 73.6 nM | 37.1 nM | – | – |
| UGGGUAAAUGUAGGAUAUCCAUAAUAAUAAUAAGGAGAAGGACAUGAGGAUCACCCAUGUACAGGGAAUUACCCAUUUCCUCUC | – | – | 1340 nM | 1170 nM |
| AAAAAACAUGAGGAUCACCCAUGUGAGGAUAUCGAAAAGUUAAAGAAAAAGACGAAAAUGAGAAGGCGCAAAAA | – | – | 47.3 nM | 46.7 nM |
| CUUAUGUGAGGAUAUGGUGUUGGCCACAGGAAAAAGAUCCUCCAGAAGGCACAUGAGGAUCACCCAUGUAGUGA | – | – | 39.7 nM | 147 nM |
| AAUAGGCUCGCGCAGGAUAUGGAUCAUUCCACAUGAGGAUCACCCAUGUUAAGGAGCCCUUGCAUCCAGAAGGGUGUUGGUCUUU | 35.7 nM | 13.1 nM | – | – |
| GGAUAGGACAGAGGAUAUACGUGCUAAAGAUACUAGCAAAAUUUCCUCACAUGAGGAUCACCCAUGUAGAAGGCUGUCCUAUCG | – | – | 17.8 nM | 466 nM |
| UGGUCACAUGAGGAUCACCCAUGUCAGGAUAUCUACAUUGAAGCCUCGGCUUCAAUGUAGAGAAGGGAUAUAAU | – | – | 65.5 nM | 148 nM |
| UUGGUCGUCGUAGGAUAUGUAGGAUAUUCCUACAUGAGGAUCACCCAUGUUGACAUGGAAGAAGGACAGAAGGACGAUGUCCAU | 447 nM | 5.71 nM | – | – |
| CCGGUGGCGCUAGUGGUGACUGCACAGGAUAUAGCGCUCACAUGAGGAUCACCCAUGUAAGGACGCUAGAAGGGUGAAAGUAUA | 59.9 nM | 19.9 nM | – | – |
| GGUGCCAUGUAGAAGGCAGAUCCGAUUCAGAUCUGAGGAUAUACAUGAGGAUCACCCAUGUAAAGGCACCGCACGAGAGUGCAA | – | – | 8.12 nM | 9.11 nM |
| GACAUGGGCUAGAAGGCCUAUCUAUUUAAGUACGAUUUAGAACAGCAUAGGAGGAUAUGGCUAACAUGAGGAUCACCCAUGUUC | 170 nM | 39.2 nM | – | – |
| CCUCCGUAUGAGGAUAUCGUCCAGGAAACUGGACGAGAAGGCAUGACAUGAGGAUCACCCAUGUUAAAGUGAUG | – | – | 21.4 nM | 58.4 nM |
| CGCUACUACCAGAAGGACAUGAGGAUCACCCAUGUAGGAUAUGGGUUACACGUUCCUGUGUUAAGUUACUACGCUACGUAUGCG | 419 nM | 20.2 nM | – | – |
| GCAGAUCAAGUGAGGAUAUCGUCUACCUCGGUAGUCGAGAAGGCACAUGAGGAUCACCCAUGUGAUUGAUCUGC | – | – | 18.5 nM | 25.9 nM |
| AUCAGCUCGUCAGGAUAUACGUCACUGCGUCAGCAGUGUGGUAAGCUCACAUGAGGAUCACCCAUGUAGAAGGGACGAGCUGAU | – | – | 6.48 nM | 22.9 nM |
| UCGGCGCGAGGAUAUGCGGUUCCUCCCUAGGGCCGGAGCGUACAUGAGGAUCACCCAUGUAGAAGGCGCGCCGC | – | – | 12.3 nM | 15 nM |
| AUUUAAAAGUCAGGAUAUGGUAGAUUAUUCUUAUCAGAAGGGAUUAUUAUACUCAAGUACAUGAGGAUCACCCAUGUUAAAUCA | 18.1 nM | 10.2 nM | – | – |
| ACAUGAGGAUCACCCAUGUUAAAUUAGGAUAUUUGACUGCACAUGAGGUUCACCCAUGUUCUACCGAAGAAGGGAUUAAUAAUU | 50 nM | 49.8 nM | – | – |

| Sequence | apparent Kd [1] | apparent Kd [2] | apparent Kd [3] | apparent Kd [4] |
| --- | --- | --- | --- | --- |
| GGGUACAUCGGAGGAUAUCAUGUAAAUACAUGAGGAUCACCCAUGUCGCUGGAGACAUCGGAGAUUGAGAAGGCCGAUGUACCG | 26.6 nM | 303 nM | – | – |
| GUUGUGCGAGGAUAUACUUGGUGUGUCCUGUGCACGUAAUGACAUGAGGAUCACCCAUGUAGAAGGUGCCCAGG | – | – | 32.8 nM | 33.9 nM |
| GUAGUGUAUGUAGGAUAUGUGAACGAAACGUUCACAGAAGGACAUGAGGAUCACCCAUGUAUUACAGUCAGCAAUCUGACUGUU | – | – | 25.7 nM | 107 nM |
| GGUGGGAAGUAAGGAUAUCGGCCAUAGUUAGGGCGAGAAGGUACAUGAGGAUCACCCAUGUCGUCGCUAGGGACGGGUCCGGCC | – | – | 6.54 nM | 6.96 nM |
| GGAUAGGACAGAGGAUAUACGUGCUUGAGAUACUAGCAAAAUUUCCUCACAUGAGGAUCACCCAUGUAGAAGGCUGUCCUAUCG | – | – | 20.2 nM | 436 nM |
| UAAUAAUAAUAAUAGCAGUAUUACAUGAGGAUCACCCAUGUAUAGGAUAUCGUCAGGAAUACUGUCGAGAAGGAUACAAACUGC | – | – | 20.7 nM | 28.7 nM |
| CCUCGGAGUAAGGAUAUCAAUUUGUAGAUAGAUUGAGAAGGUACUACAUGAGGAUCACCCAUGUCCCGUCUCAA | – | – | 14.7 nM | 16.4 nM |
| ACUAACGAAGGAUAUACUAACGAAACUAAUGCAUAGAUAAAACAUGAGGAUCACCCAUGUAGAAGGUCGAGACU | – | – | 22.5 nM | 25.5 nM |
| GGAUAGGACAGAGGAUAUACGUGCUAGAGAUACUAGCAAAAUUUCCUCACAUGAGGAUCACCCAUGUAGAAGGCUGUCCUAUCA | – | – | 16.7 nM | 380 nM |
| GCACGUGGACAGAAGGCGACAUGAGGAUCACCCAUGUUGGCUCGGGUAUGACCAAUCCGCAUGAUCGAGGAUAUGUCUGCGGGC | – | – | 264 nM | 15.9 nM |
| AGUCGGCGAGGAUAUACAUGAGGAUCACCCAUGUGAUAGAGUGCACGCGUACGUGUAUGUAGAAGGCGCUGACA | – | – | 82 nM | 748 nM |
| GAGAGCCGAGGAUAUACAUGAGGAUCACCCAUGUAAAAAAAAAAAAAAAAAAAAUCAUGUAGAAGGCGGCUUUC | – | – | 122 nM | 89.8 nM |
| AUGCUCAGAGGAUAUACAUGAGGAUCACCCAUGUGUUACCGAGGAGUACGGUCGUCACGUAGAAGGCUGGGUAA | – | – | 17.9 nM | 58.8 nM |
| AGUCGGCGAGGAUAUACAUGAGGAUCACCCAUGUGAUAGAGUGCACGCGUACGUGUACGUAGAAGGCGCUGACA | – | – | 11.9 nM | 37.7 nM |
| CAGUCUACAGGAUAUACAUGAGGAUCACCCAUGUUUAUCAACCUUCAGUAAUCCACAUGUAGAAGGGUAGACUG | – | – | 19.7 nM | 21.4 nM |
| UGAUAGGACAGAGGAUAUACGUGCUAGAGAUACUAGCAAAGUUUCCUCACAUGAGGAUCACCCAUGUAGAAGGCUGUCCUAUCU | – | – | 24.9 nM | 521 nM |
| GAGAAGUCAGGAUAUGCAUGGCGGGACUUGCGUCGUGGCGUGCAGAAGGGACAUGAGGAUCACCCAUGUAAAGC | – | – | 45.4 nM | 39.5 nM |
| UGAUCGAGAGAUCUUAGAUUCUGGUAGGAUAUACAUUUAAAACGCUUUACAUGAGGAUCACCCAUGUAGAAGGACUAGAGUCUA | – | – | 6.68 nM | 7.5 nM |
| AGCCAACAUGAGGAUCACCCAUGUGUACGUUAUGUAGGAUAUCUGAUGCGCGCGUGCGCAAGAGAAGGACGAGACG | 33.4 nM | 21.2 nM | – | – |
| AUAAAUCAUGUAGGAUAUGCGUGGCGAAGCUAUGCAGAAGGACAUGAGGAUCACCCAUGUCUGUCCGUCUGCGUACAGACGGAA | – | – | 29.3 nM | 274 nM |
| GUGCAUUACGAGAAGGCGUACUGGUGAAUAUAAAACGACAAAGGUACAUGAGGAUCACCCAUGUACGAGGAUAUCGAUUUGGCU | – | – | 11 nM | 39.7 nM |
